# S1P3 ag: agonists of human S1P3 receptor. Q99500. S1P3 NFAT-BLA reporter cells, agonism, FRET ratio; relative to 1 µM S1P, basal subtracted. activation, % at 4.5 µM. hit rate 0.1% among 60,000. AID 373;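 active means activation above the screen-wide mean plus 3 SD, cut at about 4.5% in these data, passing the limit was not always enough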
#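 Material: Human S1P3 NFAT-BLA reporter CHO cells | Incubation: Overnight plating, 4 h compound 37 °C, 2 h substrate RT | Signal: FRET β-lactamase substrate fluorescence, excitation 405 nm, 460/535 nm emission ratio, background-subtracted | Compound: 4.5 µM final, single dose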
# HTR1E agonist: 5-HT1E (human) receptor agonism. P28566. CHO 5-HT1E Ga15 NFAT-bla reporter, FRET; 0% DMSO wells, 100% control agonist wells. activation, % at 6 µM. hit rate 0.69% among 65,000. AID 574;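 active means activation above a set limit, the screen-wide mean activation plus 3 SD, cut at about 8.5% in these data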;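 further: 100% = positive control agonist at 1 µM giving full maximal response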
# Target sequence (P28566 whole entry, looked up): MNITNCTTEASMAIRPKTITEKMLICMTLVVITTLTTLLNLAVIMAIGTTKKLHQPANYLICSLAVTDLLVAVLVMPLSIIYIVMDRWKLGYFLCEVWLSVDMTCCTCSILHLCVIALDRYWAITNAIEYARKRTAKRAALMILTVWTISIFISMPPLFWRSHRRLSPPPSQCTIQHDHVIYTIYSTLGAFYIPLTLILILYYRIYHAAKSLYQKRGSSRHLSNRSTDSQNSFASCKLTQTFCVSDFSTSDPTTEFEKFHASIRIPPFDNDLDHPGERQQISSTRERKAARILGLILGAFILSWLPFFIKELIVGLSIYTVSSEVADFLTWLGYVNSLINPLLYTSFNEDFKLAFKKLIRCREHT
# S1P1 ag-PAM: agonists and agonism potentiators of human S1P1 receptor; S1P1 CRE-bla cells, forskolin, beta-lactamase FRET, potentiator mode; S1P1 agonist co-added at EC20, 2 nM; 100% = saturating reference agonist, 0% = basal; activation, % at 9.5 µM; hit rate 0.57% among 56,000;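 active means activation above a cutoff set at the mean activation of all tested compounds plus 3 SD, cut at about 54% in these data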;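 further: forskolin at 4 µM as EC80 and the EC20 agonist is SEW2871; 100% = SEW2871 at its EC100 plus forskolin at EC80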
# 5HT1a antag: blocks the human serotonin 5-HT1a receptor | P08908 | hit rate 0.68% among 62,000 | AID 612 | CHO 5-HT1a Ga15 NFAT-bla reporter, antagonist mode | inhibition, % at 10 µM;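 active means inhibition above the mean of all tested compounds plus 3 SD, cut at about 43% in these data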;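 further: receptor stimulated by 5-CT agonist at 100 nM near EC80; beta-lactamase reporter measured by ratiometric fluorescence of a cleavable substrate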
# 5HT1a ag: activates the human 5-HT1a serotonin receptor | P08908 | CHO 5-HT1a Ga15 NFAT-bla reporter, FRET ratio; 0% basal, 100% maximal reference agonist | activation, % at 10 µM | hit rate 0.56% among 65,000 | AID 567;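 active means activation above the screen-wide mean activation plus 3 SD, cut at about 19% in these data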;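 further: 0% = DMSO wells and 100% = 5-CT at EC100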
# 5HT1E antag: 5-HT1E (human) receptor antagonism; P28566; CHO 5-HT1E Ga15 NFAT-bla reporter, FRET, antagonist; inhibition, % at 6 µM; hit rate 0.99% among 65,000; AID 571;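 active means inhibition above a set limit, the mean inhibition across every tested compound plus 3 SD, cut at about 29% in these data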;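 further: signal is the 460 over 535 nm emission ratio of beta-lactamase substrate; 0% = agonist plus DMSO wells and 100% = wells without agonist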
# Active calls of the source: *; . = no result shown. Only some compounds are listed: those with a hit (about 3% of all), similar ones and a draw of the others.
SMILES,S1P3 ag,HTR1E agonist,S1P1 ag-PAM,5HT1a antag,5HT1a ag,5HT1E antag
CC(=O)N1CCCc2cc(S(=O)(=O)NC(C(=O)NC(C)c3ccccc3)C(C)C)ccc21 (centres undefined),-2,1,4,-13,-3,1
Cc1cccc(-c2nc(CS(=O)CC(=O)NC3CCCC3)c(C)o2)c1 (centres undefined),-1,0,13,-3,37*,13
CCOC(=O)c1c(NC(=O)CSc2nnc(-c3cccnc3)o2)sc(C(C)=O)c1C,-2,0,5,0,-1,30*
O=C(O)CCC(=O)N1CCN(c2ccccn2)CC1,-1,0,-16,4,0,-2
CCCOc1ccccc1Cn1c(=O)oc2ccc(C)cc21,.,-1,.,44*,-2,14
COc1cccc(C(=O)CSc2nnc(COc3cccc4cccnc34)o2)c1,-1,-2,1,6,46*,12
Cn1c(=O)c2c(-c3ccccc3)n(C3CCCCC3)cc2n(C)c1=O,13*,1,-8,-4,1,2
Cc1nnc(SCC(=O)N2CCC(c3noc4ccc(F)cc34)CC2)s1,0,1,69*,24,-2,16
O=c1c2c3n(c(=O)nc2[nH]n1-c1ccccc1)CCCCC3,0,1,-5,2,-1,-9
COc1ccc(NS(=O)(=O)c2coc(C(N)=O)c2)cc1Cl,-1,2,-2,-3,-3,-7
COc1ccccc1CNc1ncnc2c1nnn2Cc1ccccc1,-1,1,18,17,-2,-1
Cc1nc(NC2=NCN(CCCN3CCOCC3)CN2)nc2c(C)cccc12,0,15*,-26,-11,-1,-14
COC(=O)c1ccc(CC(=O)c2ccc(O)cc2O)o1,0,0,14,-18,0,11
COC(=O)C1=C(N)Oc2cc(C)oc(=O)c2C1c1ccncc1 (centres undefined),5,0,3,.,-2,-5
CC(=O)c1sc(-c2c(C)nc3sccn23)nc1C1CCCC1,-1,-1,-8,3,-2,12
CC1CCCC(NC(=O)CN(C)S(=O)(=O)c2cccc3cccnc23)C1C (centres undefined),0,-1,-22,11,-1,-12
CCCNC(=O)NC(=O)COC(=O)c1ccc(OC)c(S(=O)(=O)N2CCCc3ccccc32)c1,1,0,2,-9,-1,-10
CCCCCC(=O)N(O)C1CC(=O)N(c2ccccc2)C1=O (centres undefined),0,0,7,3,-4,12
Cn1nc(-c2ccc(Cl)cc2)c2cc(C(=O)N3CCC(N4CCCCC4)CC3)sc21,0,0,-44,-8,-3,-6
COc1ccc(NC(=O)c2cc(-c3cccs3)on2)cc1OC,0,0,56*,-4,-2,-5
COC(=O)c1ccccc1NC(=O)C1CCN(C(=O)c2cc(OC)c(OC)c(OC)c2)CC1,.,-1,.,-4,0,-3
COc1ccc(C2=NOC(C(=O)NCc3ccc(F)cc3)C2)cc1OC (centres undefined),1,0,8,34,-2,70*
Cc1ccc(NC(=O)c2ccc3ccccc3n2)nc1,-1,0,22,24,-5,3
CCOC(=O)c1[nH]c(C)c(/C=N/O)c1C,-2,9.8*,5,11,-3,8
COc1cccc2cc(C(=O)N3CCc4ccccc43)c(=O)oc12,-1,-1,3,-12,-4,-8
SMILES,S1P3 ag,HTR1E agonist,S1P1 ag-PAM,5HT1a antag,5HT1a ag,5HT1E antag
COc1cc2[nH]c3c(N4CCN(c5ccccn5)CC4)ncnc3c2cc1OC,-1,0,-19,-5,0,24
c1ccc2c(c1)oc1c(NCc3ccc4c(c3)OCO4)ncnc12,0,1,90*,12,0,-3
CCOC(=O)CC(=O)CSc1ccc2nnc(-c3cccc(F)c3)n2n1,0,0,2,2,-2,-1
CC(C)N1CC=C2C(C#N)=C(N)C(C#N)(C#N)C(c3ccccc3)C2C1 (centres undefined),5,4,12,.,26*,2
COc1ccc(-c2nc(-c3ccc(NC(=O)c4ccncc4)cc3)no2)cc1OC,0,1,123*,43*,0,29*
Cc1cc2nc(-c3ccc(NC(=O)C(C)C)cc3)oc2cc1C,-2,0,108*,7,-1,-12
Cc1nc(NCCCn2ccnc2)c2oc3ccccc3c2n1,-2,-1,15,22,0,32*
Oc1c(C(Nc2nc3ccccc3s2)c2ccco2)ccc2cccnc12 (centres undefined),-2,-1,5,62*,6,34*
N#CCSc1nc2sc3c(c2c(=O)n1C1CCCCC1)CCCC3,1,13*,-8,.,7,6
CC(C)c1ccc2oc(-c3cc(N)ccc3O)nc2c1,-1,2,64*,28,-8,-2
COc1ccc(OC)c(Nc2cc(-c3ccccc3)nc(N)n2)c1,-2,-1,-38,63*,-4,70*
COc1ccc(-c2cc(C(F)(F)F)nc(N3CCN(C)CC3)n2)cc1,.,18*,.,-1,5,-2
CCc1cc(-c2[nH]ncc2-c2ccc3c(c2)OCO3)c(O)cc1O,-1,0,69*,33,-4,15
Cc1cc(C)c2c(=O)n(-c3ccccc3)[nH]c2n1,0,13*,-6,-6,0,1
CCOc1ccccc1NC(=O)CN(c1cc(C)cc(C)c1)S(=O)(=O)c1c(C)noc1C,-1,0,14,3,1,-10
Cc1cc(O)c(-c2n[nH]c3c2C(c2cccc(O)c2)N(Cc2cccnc2)C3=O)cc1Cl (centres undefined),-1,0,-27,-14,-1,6
Cc1ccc2[nH]c(=O)c(N3CCOCC3)c(-c3ccccc3)c2c1,0,0,.,52*,4,11
CCCCC(CC)C(=O)Nc1ccccc1C(=O)NC(C)C (centres undefined),0,1,.,-1,1,-4
CCOC(=O)C1=C(C)NC(=O)NC1c1ccc(OCC(=O)Nc2ccccc2)c(OC)c1 (centres undefined),-1,89*,16,14,1,-1

# From PubChem
